Experiment [1] concerns the target T1, Urokinase-type plasminogen activator (Homo sapiens, UniProt P00749). In words: Inhibition of human uPA using pyro-Glu-Gly-Arg-pNA as substrate assessed as para-nitroaniline release from substrate measured for 5 mins by spectrophotometric assay.
In experiment [2] the target is T2, Coagulation factor VII (Homo sapiens) (UniProt P08709).
T2 sequence (whole entry): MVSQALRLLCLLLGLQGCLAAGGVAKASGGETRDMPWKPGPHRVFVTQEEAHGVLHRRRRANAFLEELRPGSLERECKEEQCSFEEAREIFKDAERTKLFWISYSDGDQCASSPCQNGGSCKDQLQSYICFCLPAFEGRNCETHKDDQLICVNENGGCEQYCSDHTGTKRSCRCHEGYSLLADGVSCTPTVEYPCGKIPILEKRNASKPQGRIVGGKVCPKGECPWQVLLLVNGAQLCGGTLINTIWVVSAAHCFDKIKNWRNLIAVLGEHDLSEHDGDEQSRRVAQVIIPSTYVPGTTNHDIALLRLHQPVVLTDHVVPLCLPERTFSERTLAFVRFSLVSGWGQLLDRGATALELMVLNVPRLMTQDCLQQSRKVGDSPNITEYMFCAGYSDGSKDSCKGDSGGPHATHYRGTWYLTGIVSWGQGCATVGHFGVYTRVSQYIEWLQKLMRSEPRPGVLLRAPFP
In words: Inhibition of purified human factor 7a using MeSO2-Cha-Abu-Arg-pNA as substrate at 100 uM measured for 5 mins by spectrophotometric assay. A digest of the protocol:
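Purified human plasma FVIIa with tissue factor (Innovin) present. MeSO2-Cha-Abu-Arg-pNA at 800 μM in assay. Buffer 50 mM HEPES pH 7.5, 100 mM NaCl, 5 mM CaCl2, 0.1% BSA.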

Another experiment deals with Prothrombin (Homo sapiens, UniProt P00734). Put plainly: Inhibition of human plasma thrombin using pyroGlu-Pro-Arg-pNA-HCl as substrate at 100 uM measured for 5 mins by spectrophotometric assay. It is filed as cell-free. An outline of the steps:
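Thrombin from human plasma with pyroGlu-Pro-Arg-pNA (CS-21(66), Km 400 μM) at 415 μM in assay. 50 mM HEPES pH 8.2. pNA release at 405 nm over 5 min at 37 °C, in duplicate.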

Experiment [3] addresses Tissue-type plasminogen activator (Homo sapiens, UniProt P00750). Put plainly: Inhibition of recombinant human tPA using H-D-Ile-Pro-L-Arg-pNA-2HCl as substrate at 100 uM measured for 5 mins by spectrophotometric assay.
Experiment [4] concerns the target T3, Coagulation factor X (Homo sapiens, UniProt P00742). In words: Inhibition of purified human factor 10a using Suc-Ile-Glu(yPip)-GlyArg-pNa-HCl as substrate at 100 uM measured for 5 mins by spectrophotometric assay. An outline of the steps: (§1)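 Purified human factor Xa, substrate Suc-Ile-Glu(γPip)-Gly-Arg-pNA (CS-11(32)) at 411 μM in assay. HEPES pH 8.2. Read at 405 nm for 5 min at 37 °C, duplicate wells.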

A further experiment deals with Plasminogen (Homo sapiens, UniProt P00747). Put plainly: Inhibition of human plasma plasmin using pyroGlu-Pro-Arg-pNA-HCl as substrate at 100 uM measured for 5 mins by spectrophotometric assay. It is filed as cell-free. An outline of the steps: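 Plasmin purified from human plasma. Substrate pyroGlu-Pro-Arg-pNA (CS-21(66), Km 400 μM) at 400 μM in assay. HEPES pH 7.0, 37 °C, absorbance at 405 nm followed for 5 min, duplicates.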
Chain of Plasminogen (P00747 97-580 limits assumed): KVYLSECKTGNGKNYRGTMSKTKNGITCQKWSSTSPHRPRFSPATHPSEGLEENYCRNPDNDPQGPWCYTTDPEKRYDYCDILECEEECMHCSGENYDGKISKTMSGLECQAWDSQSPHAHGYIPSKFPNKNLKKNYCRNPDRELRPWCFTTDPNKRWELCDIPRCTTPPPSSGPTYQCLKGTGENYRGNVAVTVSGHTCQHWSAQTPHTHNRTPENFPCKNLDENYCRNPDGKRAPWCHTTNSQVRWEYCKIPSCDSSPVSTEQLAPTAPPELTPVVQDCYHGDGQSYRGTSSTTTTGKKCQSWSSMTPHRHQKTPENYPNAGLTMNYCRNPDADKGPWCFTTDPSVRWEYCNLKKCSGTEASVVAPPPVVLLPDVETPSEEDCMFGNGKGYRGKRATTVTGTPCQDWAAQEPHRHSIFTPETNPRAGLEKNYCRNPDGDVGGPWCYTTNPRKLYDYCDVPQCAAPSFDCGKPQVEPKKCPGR
Chain of Plasminogen (P00747 581-810 limits assumed): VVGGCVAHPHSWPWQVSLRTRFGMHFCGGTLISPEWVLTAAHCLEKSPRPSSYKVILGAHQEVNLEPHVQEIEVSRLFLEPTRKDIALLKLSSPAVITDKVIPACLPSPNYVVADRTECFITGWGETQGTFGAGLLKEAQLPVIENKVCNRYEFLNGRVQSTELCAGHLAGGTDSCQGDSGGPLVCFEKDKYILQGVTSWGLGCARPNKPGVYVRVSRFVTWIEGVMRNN

The target of the next experiment is Plasma kallikrein (Homo sapiens, UniProt P03952). Put plainly: Inhibition of human plasma kallikrein using D-Pro-Phe-Arg-pNA-2HCl as substrate at 100 uM measured for 5 mins by spectrophotometric assay. It is filed as cell-free. An outline of the steps:
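Human plasma kallikrein, chromogenic substrate CS-31(02) (Km 269 μM) at 269 μM in assay. 50 mM HEPES at pH 7.4. Absorbance at 405 nm over 5 min at 37 °C, duplicates.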

The species entered for a further experiment is Bos taurus. Put plainly: Inhibition of bovine pancreatic trypsin using Na-benzoyl-D,L-Arg-pNA-HCl as substrate at 100 uM measured for 5 mins by spectrophotometric assay.
The target of experiment [5] is T1, Urokinase-type plasminogen activator. Put plainly: Reversible inhibition of human uPA using pyro-Glu-Gly-Arg-pNA as substrate assessed as para-nitroaniline release from substrate measured for 5 mins by spectrophotometry based enzyme kinetics assay.
The target is the same in experiment [6]. In words: Tight binding inhibition of human uPA using pyro-Glu-Gly-Arg-pNA as substrate assessed as para-nitroaniline release from substrate measured for 5 mins by spectrophotometry based enzyme kinetics assay.
Experiment [7] has the same target. Put plainly: Slow dissociating inhibition of human uPA using pyro-Glu-Gly-Arg-pNA as substrate assessed as para-nitroaniline release from substrate measured for 5 mins by spectrophotometry based enzyme kinetics assay.
For experiment [8], the target named is T3, Coagulation factor X. Put plainly: Inhibition of purified human factor 10a using Suc-Ile-Glu(gammaPip)-GlyArg-pNa-HCl as substrate measured for 5 mins by spectrophotometric assay. A digest of the protocol: as §1
Experiment [9] can be described thus: Inhibition of bovine pancreatic trypsin using Nalpha-benzoyl-D,L-Arg-pNA-HCl as substrate measured for 5 mins by spectrophotometric assay. More on the design: species or system Bos taurus.

Calls of active or inactive are those of the source. The calls are words filed in the database; no cut-off is given here.

T3 sequence (P00742 41-179 limits assumed): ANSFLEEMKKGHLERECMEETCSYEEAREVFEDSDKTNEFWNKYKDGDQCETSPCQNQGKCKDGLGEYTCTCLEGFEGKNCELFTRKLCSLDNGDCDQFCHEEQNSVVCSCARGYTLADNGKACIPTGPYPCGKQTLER
T3 sequence (P00742 235-488 limits assumed): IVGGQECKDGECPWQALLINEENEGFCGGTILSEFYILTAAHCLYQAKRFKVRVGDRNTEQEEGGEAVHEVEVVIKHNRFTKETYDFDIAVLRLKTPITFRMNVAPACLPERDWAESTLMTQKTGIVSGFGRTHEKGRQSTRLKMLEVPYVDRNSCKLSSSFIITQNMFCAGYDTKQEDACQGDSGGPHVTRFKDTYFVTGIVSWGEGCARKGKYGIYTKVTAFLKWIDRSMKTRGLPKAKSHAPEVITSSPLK
Chain of Plasma kallikrein (P03952 20-390 limits assumed): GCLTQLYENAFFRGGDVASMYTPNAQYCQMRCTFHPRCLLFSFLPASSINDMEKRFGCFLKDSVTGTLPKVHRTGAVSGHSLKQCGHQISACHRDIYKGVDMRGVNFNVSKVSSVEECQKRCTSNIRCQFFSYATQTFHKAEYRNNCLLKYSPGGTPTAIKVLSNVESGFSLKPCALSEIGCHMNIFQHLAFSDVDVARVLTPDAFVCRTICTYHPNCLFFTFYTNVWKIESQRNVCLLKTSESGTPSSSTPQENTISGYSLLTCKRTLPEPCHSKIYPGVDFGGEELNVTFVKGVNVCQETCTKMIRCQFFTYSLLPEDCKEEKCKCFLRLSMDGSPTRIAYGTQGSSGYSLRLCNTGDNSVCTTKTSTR
Chain of Plasma kallikrein (P03952 391-638 limits assumed): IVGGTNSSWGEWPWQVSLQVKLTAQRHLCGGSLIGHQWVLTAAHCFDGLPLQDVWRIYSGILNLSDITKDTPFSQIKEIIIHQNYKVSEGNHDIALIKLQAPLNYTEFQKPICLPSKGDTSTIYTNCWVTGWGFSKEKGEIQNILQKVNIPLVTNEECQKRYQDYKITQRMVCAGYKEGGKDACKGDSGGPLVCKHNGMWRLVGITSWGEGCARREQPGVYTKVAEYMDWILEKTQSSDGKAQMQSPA
Chain of Tissue-type plasminogen activator (P00750 36-562 limits assumed): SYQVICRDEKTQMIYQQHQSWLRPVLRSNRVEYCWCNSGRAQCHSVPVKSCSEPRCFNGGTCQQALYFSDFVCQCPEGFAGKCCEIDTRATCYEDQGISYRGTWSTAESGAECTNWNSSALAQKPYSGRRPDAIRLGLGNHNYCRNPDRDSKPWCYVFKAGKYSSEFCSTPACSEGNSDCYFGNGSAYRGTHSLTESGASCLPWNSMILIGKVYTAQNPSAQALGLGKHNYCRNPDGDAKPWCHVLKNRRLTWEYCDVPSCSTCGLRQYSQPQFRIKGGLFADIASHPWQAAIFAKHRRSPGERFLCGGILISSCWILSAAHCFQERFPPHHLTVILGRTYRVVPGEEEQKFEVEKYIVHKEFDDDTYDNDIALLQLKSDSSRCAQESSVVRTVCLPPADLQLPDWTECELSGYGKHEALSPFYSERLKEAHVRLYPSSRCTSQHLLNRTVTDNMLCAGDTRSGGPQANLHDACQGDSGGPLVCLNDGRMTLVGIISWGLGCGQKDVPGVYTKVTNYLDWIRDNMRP

For orientation: IC50 means the concentration at which inhibition is half-maximal. As to `COC(=O)c1ccn2c(NCc3ccc(NC(=N)N)cc3)c(-c3cccnc3)nc2c1`, in [1], the 50% inhibitory concentration (IC50) was determined as 15 µM.

On to `CCc1nc2ccccn2c1NCc1ccc(NC(=N)N)cc1`, for which the IC50 in experiment [1] came to 48.5 µM.

Broadly, the inhibition is the drop in the measured response relative to a control, in per cent. With `CN1CCN(CCNC(=O)c2ccn3c(NCc4ccc(NC(=N)N)cc4)cnc3c2)CC1`, the IC50 in [1] worked out at 0.404 µM. The inhibition amounted to 2% in [2]; 6.6% at Prothrombin; 2.8% in experiment [3]; 12.2% against Coagulation factor X [4]; 0% against Plasminogen; 0% at Plasma kallikrein. This compound returned an inhibition in the experiment filed under Bos taurus of 32%. For the same compound, the inhibition result in experiment [5], in experiment [6] and in experiment [7] was “Active” each time.

For the compound `NCCOc1c(Cl)cc(Nc2cnc3ccccn23)cc1Cl`, in experiment [1], the IC50 amounted to 500 µM.

As to `N=C(N)Nc1ccc(CNc2cnc3cc(C(=O)NC4CC4)ccn23)cc1`, the IC50 in experiment [1] amounted to 0.184 µM. Further, the inhibition in experiment [2] was 2.6%; against Prothrombin, 8%; in experiment [3], 0%; against Coagulation factor X [4] it was 45.4%; against Plasminogen it was 3.3%; on Plasma kallikrein, 0%. In the experiment listed under Bos taurus, this compound came in with an inhibition of 46%. The inhibition entry in [5], in experiment [6] and in experiment [7] was “Active” each time.

Regarding `CCc1nc2ccccn2c1NCCc1ccc(NC(=N)N)cc1`, the 50% inhibitory concentration (IC50) in [1] is 150 µM.

Regarding `N=C(N)Nc1ccc(CNc2c(-c3cccnc3)nc3ccc(C(F)(F)F)cn23)cc1`, the IC50 in [1] was found to be 200 µM.

`N=C(N)Nc1ccc(CNc2c(-c3cccnc3)nc3cc(C(=O)O)ccn23)cc1`: the IC50 in [1] was 26.9 µM.

Regarding `N=C(N)Nc1ccc(CNc2cnc3cc(C(=O)NCc4ccc(F)cc4)ccn23)cc1`, the IC50 in experiment [1] came out at 0.254 µM. Moreover, the inhibition came to 4.2% in experiment [2]; 19.5% at Prothrombin; 11.9% in [3]; 45.7% at Coagulation factor X [4]; 8.3% against Plasminogen; 0% at Plasma kallikrein. Further, the inhibition in the experiment listed under Bos taurus came to 43.2%. Besides, the inhibition result in [5], in experiment [6] and in [7] was “Active” throughout.

Consider `N=C(N)Nc1ccc(CNc2c(-c3cccnc3)nc3ccc(C(N)=O)cn23)cc1`, for which, in experiment [1], the IC50 is 27.3 µM.

In the case of `Cc1cccn2c(NCc3ccc(NC(=N)N)cc3)c(-c3cccnc3)nc12`, the IC50 in experiment [1] came out at 27.4 µM.

On to `CCCCNC(=O)c1ccc2nc(-c3cccnc3)c(NCc3ccc(NC(=N)N)cc3)n2c1`, for which the IC50 in experiment [1] turned out to be 60.8 µM.

`CCCCNC(=O)c1ccn2c(NCc3ccc(NC(=N)N)cc3)c(-c3cccnc3)nc2c1`: the IC50 in [1] was 6.89 µM.

`N=C(N)Nc1ccc(CNc2c(Cc3cccc(Cl)c3)nc3ccccn23)cc1`: the IC50 in [1] is 18 µM.

In the case of `Clc1ccc(OCCNc2cnc3ccccn23)c(Cl)c1`, in [1], the IC50 is 250 µM.

As for `CCc1ccc(-c2nc3ccccn3c2NCc2ccc(NC(=N)N)cc2)cc1`, the IC50 in experiment [1] turned out to be 63.9 µM.

Consider `N=C(N)Nc1ccc(CNc2c(-c3cccnc3)nc3ccccn23)cc1`, for which the IC50 in [1] turned out to be 250 µM. For the same compound, the inhibition in experiment [2] was 0%; at Prothrombin, 6.6%; in experiment [3], 9.4%; on Coagulation factor X [4] it was 24.6%; against Plasminogen, 0%; against Plasma kallikrein it was 0%. In the experiment filed under Bos taurus, the inhibition was 3.3%.

As for `N=C(N)Nc1ccc(CNc2c(-c3ccccc3)nc3ccccn23)cc1`, the IC50 in experiment [1] was found to be 30.1 µM.

`N=C(N)Nc1ccccc1`: the inhibition (in experiment [2]; at Prothrombin; in [3]; against Coagulation factor X [4]; at Plasminogen; at Plasma kallikrein) was 0% in each case. The compound further registered an inhibition in the experiment listed under Bos taurus of 38.8%.

As for `N=C(N)Nc1ccc(CNc2c(-c3cccc(F)c3)nc3ccccn23)cc1`, the IC50 in experiment [1] turned out to be 100 µM.

As for `N=C(N)Nc1ccc(CNc2c(-c3ccc(F)cc3)nc3ccccn23)cc1`, the IC50 in experiment [1] was found to be 125 µM.

As to `N=C(N)Nc1ccc(CNc2c(CN)nc3ccccn23)cc1`, in experiment [1], the IC50 amounted to 9.3 µM.

On to `NCCOc1ccc(Nc2cnc3ccccn23)cc1`, for which the IC50 in [1] was greater than 1000 µM.

With `N=C(N)NCCCCNc1cnc2ccccn12`, the IC50 in experiment [1] stood at 200 µM.

With `N=C(N)Nc1ccc(CNc2c(-c3cc(Cl)cc(Cl)c3)nc3ccccn23)cc1`, the IC50 in [1] was 99.2 µM.

In the case of `NC[C@H]1CC[C@H](Nc2cnc3ccccn23)CC1`, the concentration for half-maximal inhibition (IC50) in experiment [1] is 500 µM.

With `N=C(N)Nc1ccc(CNc2cnc3cc(C(=O)NC4CCCC4)ccn23)cc1`, in experiment [1], the half-maximal inhibitory concentration (IC50) was 0.174 µM. Besides, the inhibition was 4% in experiment [2]; 17.8% at Prothrombin; 11.2% in experiment [3]; 47.8% at Coagulation factor X [4]; 0% against Plasminogen; 0% against Plasma kallikrein. Further, the inhibition in the experiment listed under Bos taurus was determined as 37.1%. Also, the inhibition result in [5], in [6] and in experiment [7] was “Active” in each case.

Regarding `N=C(N)Nc1ccc(CCNc2c(-c3cccc(Cl)c3)nc3cnccn23)cc1`, in experiment [1], the IC50 amounted to 53.8 µM.

Regarding `N=C(N)Nc1ccc(CNc2cnc3cc(C(=O)NCCO)ccn23)cc1`, the IC50 was 0.366 µM in experiment [1] and 51.6 µM at Coagulation factor X [8]. Also, the inhibition in experiment [2] was 5%; against Prothrombin it was 4.7%; in experiment [3], 0%; against Plasminogen, 15.6%; against Plasma kallikrein it was 0%; in the experiment filed under Bos taurus it was 43.3%. Further, the inhibition result in experiment [5], in experiment [6] and in experiment [7] was “Active” each time.

On to `N=C(N)Nc1ccc(CCNc2cnc3ccccn23)cc1`, for which the half-inhibitory concentration (IC50) in experiment [1] is 19.4 µM.

Regarding `N=C(N)Nc1ccc(CNc2c(Cc3ccccc3)nc3ccccn23)cc1`, the IC50 in [1] is 30.2 µM.

`N=C(N)Nc1ccc(CNc2c(C3CCNCC3)nc3ccccn23)cc1`: the IC50 in experiment [1] was 250 µM.

For the compound `N=C(N)Nc1ccc(CNc2c(-c3cccnc3)nc3ccc(F)cn23)cc1`, the IC50 in experiment [1] is 57.6 µM.

In the case of `NCc1ccc(Nc2cnc3ccccn23)cc1`, the concentration for half-maximal inhibition (IC50) in experiment [1] was greater than 500 µM.

Consider `N=C(N)NC(=O)c1nc(Cl)c(N)nc1N` [AMILORIDE], for which, in experiment [9], the IC50 came to 31.8 µM. The inhibition in [2] came to 7.4%; against Prothrombin, 5.2%; in experiment [3] it was 1%; against Coagulation factor X [4] it was 3.5%; at Plasminogen, 0%; on Plasma kallikrein, 0%.

On to `Cc1ccc2nc(-c3cccnc3)c(NCc3ccc(NC(=N)N)cc3)n2c1`, for which, in experiment [1], the 50% inhibitory concentration (IC50) is 23.9 µM.

On to `N=C(N)Nc1ccc(CNc2cnc3ccccn23)cc1`, for which the IC50 in experiment [1] amounted to 9.04 µM; in [9], 115 µM. The inhibition in experiment [2] was determined as 2.5%; against Prothrombin it was 23%; in experiment [3], 33.6%; against Coagulation factor X [4] it was 42%; against Plasminogen, 29.8%; against Plasma kallikrein it was 39.4%.
